Experimental data gathered from unrelated publications.
Lines come from different studies, so protocols differ.
Cell line: SW-620

SMILES | test | setting | measurement | value
Cn1cc(-c2ccc(-c3cncc(Cl)c3N3CCC4(CCNC4=O)CC3)cc2)cn1 | colony formation | 14 days, 3D culture | GI50 | 0.14 µM
O=C(/C=C/c1ccc2c(=O)n(Cc3ccccc3F)cnc2c1)NO | cell growth or viability, SRB | 48 h | IC50 | 1.77 µM
COc1cccc(Oc2ccccc2NC(=O)CNC(=O)c2cccc3ccccc23)c1 | cell growth or viability, SRB | 48 h | GI50 | 0.166 µM
COc1ccc(C(=O)/C=C/c2ccc3ccccc3c2)cc1S(N)(=O)=O | cell growth or viability, SRB | 48 h | GI50 | 1.8 µM
O=C(/C=C/c1ccc2ncn(Cc3ccccc3)c(=O)c2c1)NO | cell growth or viability, SRB | 48 h | IC50 | 1.52 µM
CC(C)n1c(/C=C/C(O)CC(O)CC(=O)O)c(-c2ccc(F)cc2)c2ccccc21 (stereo not shown) | cell growth or viability, SRB | 72 h | IC50 | 0.49 µg/mL
O=C(/C=C/c1ccc2c(=O)n(CCO)cnc2c1)NO | cell growth or viability, SRB | 48 h | IC50 | 3.68 µM
CC(=O)Nc1cccc(-n2c(=O)n(C3CC3)c(=O)c3c(Nc4ccc(I)cc4F)n(C)c(=O)c(C)c32)c1 | cell growth or viability, resazurin | 780 pM, 72 h | viability | 71.7%
O=C(/C=C/c1ccc2ncn(Cc3ccc(Cl)cc3)c(=O)c2c1)NO | cell growth or viability, SRB | 48 h | IC50 | 2.57 µM
COc1ccc(C(=O)/C=C/c2cccc(Cl)c2Cl)cc1S(N)(=O)=O | cell growth or viability, SRB | 10 µM | inhibition | 147%
CC[C@H](C)C(=O)O[C@H]1C[C@@H](C)C=C2C=C[C@H](C)[C@H](CC[C@@H]3C[C@@H](O)CC(=O)O3)[C@H]21 | cell growth or viability, SRB | 72 h | IC50 | 0.03 µg/mL
COc1ccc(C(=O)/C=C/c2ccccc2Br)cc1S(N)(=O)=O | cell growth or viability, SRB | 10 µM | inhibition | 146%
CC(C)C[C@H](NC(=O)[C@H](Cc1ccccc1)NC(=O)c1cnccn1)B(O)O | cell growth or viability, ATP luminescence | – | IC50 | 0.009 µM
S=C([S][Au-][P+](CCCCCC[P+]([Au-][S]C(=S)n1cccn1)(c1ccccc1)c1ccccc1)(c1ccccc1)c1ccccc1)n1cccn1 | cell growth or viability | – | GI50 | 4.49 µM
COc1ccc(C(=O)/C=C/c2cccc(Br)c2)cc1S(N)(=O)=O | cell growth or viability, SRB | 10 µM | inhibition | 120%
CCn1cnc2cc(/C=C/C(=O)NO)ccc2c1=O | cell growth or viability, SRB | 48 h | IC50 | 2.97 µM
